Data taken from ChEMBL document CHEMBL1128267, “Dicationic diarylfurans as anti-Pneumocystis carinii agents” (J Med Chem, 1995).
pIC50: −log10 of the molar value.

Key:
Pneumocystis carinii [1] = test: In vivo activity against pneumocystis carinii was determined as toxicity which indicates the death of animals at a dose of 4.8 uM/Kg/day; format: organism-based
Procedure, shortened: (§1)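 Dosing intravenous unless otherwise noted; daily dose in μM/kg/day. Toxicity graded on a numerical severity scale where higher scores mean more severe toxicity and scores above 2 mean some animals died.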

Giardia intestinalis = test: Inhibitory activity for 50% on growth of Giardia lamblia in cell culture; format: functional, organism-based; settings: Giardia duodenalis
[2] = target: DNA topoisomerase II (Giardia lamblia); test: Inhibitory activity for 50% on topoisomerase II isolated from Giardia lamblia
Pneumocystis carinii [3] = test: In vivo activity against pneumocystis carinii was determined as toxicity which indicates the death of animals and counted cysts in a blinding protocol in lung tissue reported as % of saline treated control at a dose of 4.8 uM/Kg/day; format: organism-based
Procedure, shortened: (§2)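 Dosed intravenously unless otherwise marked (some oral). Toxicity graded on a severity scale where larger values are more severe and values above 2 mean some animals died. Cysts in lung tissue counted under a blinded protocol and expressed as percent of saline-treated controls.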

Pneumocystis carinii [4] = test: In vivo activity against pneumocystis carinii was determined as toxicity which indicates the death of animals at a dose of 22.1 (uM/kg/day); format: organism-based; procedure, shortened: as §1
Pneumocystis carinii [5] = test: In vivo activity against pneumocystis carinii was determined as toxicity which indicates the death of animals and counted cysts in a blinding protocol in lung tissue reported as % of saline treated control at a dose of 22.1 (uM/kg/day); format: organism-based; procedure, shortened: as §2
Pneumocystis carinii [6] = test: In vivo activity against pneumocystis carinii was determined as toxicity which indicates the death of animals at a dose of 9.2 uM/Kg/day; format: organism-based; procedure, shortened: as §1
Pneumocystis carinii [7] = test: In vivo activity against pneumocystis carinii was determined as toxicity which indicates the death of animals and counted cysts in a blinding protocol in lung tissue reported as % of saline treated control at a dose of 9.2 uM/Kg/day; format: organism-based; procedure, shortened: as §2
Pneumocystis carinii [8] = test: In vivo activity against pneumocystis carinii was determined as toxicity which indicates the death of animals at a dose of 0.18 uM/Kg/day; format: organism-based; procedure, shortened: as §1
Pneumocystis carinii [9] = test: In vivo activity against pneumocystis carinii was determined as toxicity which indicates the death of animals and counted uM/Kg/day; format: organism-based; procedure, shortened: as §2
Pneumocystis carinii [10] = test: In vivo activity against pneumocystis carinii was determined as toxicity which indicates the death of animals and counted cysts in a blinding protocol in lung tissue reported as % of saline treated control at a dose of 2.3 uM/Kg/day; format: organism-based; procedure, shortened: as §2
Pneumocystis carinii [11] = test: In vivo activity against pneumocystis carinii was determined as toxicity which indicates the death of animals at a dose of 2.3 uM/Kg/day; format: organism-based; procedure, shortened: as §1
Pneumocystis carinii [12] = test: In vivo activity against pneumocystis carinii was determined as toxicity which indicates the death of animals at a dose of 10.9 uM/Kg/day; format: organism-based; procedure, shortened: as §1
Pneumocystis carinii [13] = test: In vivo activity against pneumocystis carinii was determined as toxicity which indicates the death of animals and counted cysts in a blinding protocol in lung tissue reported as % of saline treated control at a dose of 10.9 uM/Kg/day); format: organism-based; procedure, shortened: as §2
Pneumocystis carinii [14] = test: In vivo activity against pneumocystis carinii was determined as toxicity which indicates the death of animals and counted cysts in a blinding protocol in lung tissue reported as % of saline treated control at a dose of 23.3 uM/Kg/day; format: organism-based; procedure, shortened: as §2
Pneumocystis carinii [15] = test: In vivo activity against pneumocystis carinii was determined as toxicity which indicates the death of animals at a dose of 23.3 uM/Kg/day; format: organism-based; procedure, shortened: as §2
Pneumocystis carinii [16] = test: In vivo activity against pneumocystis carinii was determined as toxicity which indicates the death of animals and counted cysts in a blinding protocol in lung tissue reported as % of saline treated control at a dose of 66.3 (uM/kg/day); format: organism-based; procedure, shortened: as §2
Pneumocystis carinii [17] = test: In vivo activity against pneumocystis carinii was determined as toxicity which indicates the death of animals at a dose of 0.27 (uM/kg/day); format: organism-based; procedure, shortened: as §1
Pneumocystis carinii [18] = test: In vivo activity against pneumocystis carinii was determined as toxicity which indicates the death of animals at a dose of 2.7 (uM/kg/day); format: organism-based; procedure, shortened: as §1
Pneumocystis carinii [19] = test: In vivo activity against pneumocystis carinii was determined as toxicity which indicates the death of animals and counted cysts in a blinding protocol in lung tissue reported as % of saline treated control at a dose of 0.27 (uM/kg/day); format: organism-based; procedure, shortened: as §2
Pneumocystis carinii [20] = test: In vivo activity against pneumocystis carinii was determined as toxicity which indicates the death of animals at a dose of 66.3 (uM/kg/day); format: organism-based; procedure, shortened: as §1
Pneumocystis carinii [21] = test: In vivo activity against pneumocystis carinii was determined as toxicity which indicates the death of animals at a dose of 13.3 (uM/kg/day); format: organism-based; procedure, shortened: as §1
Pneumocystis carinii [22] = test: In vivo activity against pneumocystis carinii was determined as toxicity which indicates the death of animals and counted cysts in a blinding protocol in lung tissue reported as % of saline treated control at a dose of 13.3 (uM/kg/day); format: organism-based; procedure, shortened: as §2
Pneumocystis carinii [23] = test: In vivo activity against pneumocystis carinii was determined as toxicity which indicates the death of animals and counted cysts in a blinding protocol in lung tissue reported as % of saline treated control at a dose of 2.7 (uM/kg/day); format: organism-based; procedure, shortened: as §2
Pneumocystis carinii [24] = test: In vivo activity against pneumocystis carinii was determined as toxicity which indicates the death of animals and counted cysts in a blinding protocol in lung tissue reported as % of saline treated control at a dose of 0.027 (uM/kg/day); format: organism-based; procedure, shortened: as §2
Pneumocystis carinii [25] = test: In vivo activity against pneumocystis carinii was determined as toxicity which indicates the death of animals at a dose of 0.027 (uM/kg/day); format: organism-based; procedure, shortened: as §1

`Cl.Cl.OCCN1CCN=C1c1ccc(-c2ccc(-c3ccc(C4=NCCN4CCO)cc3)o2)cc1` was tested, and the “No. of dead animals” value (Pneumocystis carinii [1]) was 3, the pIC50 (Giardia intestinalis) was 5.34 and the IC50 [2] was 20 µM. The Control (Pneumocystis carinii [3]) was 107.3%.
With `N=C(N)c1ccc(OCCCCCOc2ccc(C(=N)N)cc2)cc1` [PENTAMIDINE] the “No. of dead animals” value (Pneumocystis carinii [4]) was 2 and the Control (Pneumocystis carinii [5]) was 3.66%.
`CCN1CCN=C1c1ccc(-c2ccc(-c3ccc(C4=NCCN4CC)cc3)o2)cc1.Cl.Cl` showed a pIC50 (Giardia intestinalis) of 5.48 and an IC50 [2] of 25 µM.
In the case of `Cl.Cl.c1cc(-c2ccc(-c3ccc(C4=NC5CCCCC5N4)cc3)o2)ccc1C1=NC2CCCCC2N1` (configuration not stated), the “No. of dead animals” value (Pneumocystis carinii [6]) was 1, the Control (Pneumocystis carinii [7]) was 80.5% and the pIC50 (Giardia intestinalis) was 5.40. For the same compound, the IC50 [2] was 3 µM.
`Cl.Cl.c1cc(-c2ccc(-c3ccc(C4=NCCCCN4)cc3)o2)ccc1C1=NCCCCN1` was tested, and the “No. of dead animals” value (Pneumocystis carinii [8]) was 0, the Control (Pneumocystis carinii [9]) was 115.4% and the pIC50 (Giardia intestinalis) was 6.03. The IC50 [2] was 1.5 µM, the Control (Pneumocystis carinii [10]) was 2.9% and the “No. of dead animals” value (Pneumocystis carinii [11]) was 3.
Work on `N[C+](N)c1ccc(-c2ccc(-c3ccc([C+](N)N)cc3)o2)cc1` yielded a pIC50 (Giardia intestinalis) of 6.36.
In the case of `Cl.Cl.c1cc(-c2ccc(-c3ccc(C4=NCCCN4)cc3)o2)ccc1C1=NCCCN1`, the “No. of dead animals” value (Pneumocystis carinii [12]) was 2, the Control (Pneumocystis carinii [13]) was 0.4% and the pIC50 (Giardia intestinalis) was 7.07. It also gave an IC50 [2] of 0.5 µM.
Work on `Cl.c1cc(-c2ccc(-c3ccc(C4=NCCN4)cc3)o2)ccc1C1=NCCN1` yielded a Control (Pneumocystis carinii [14]) of 35.4%, a pIC50 (Giardia intestinalis) of 5.71 and an IC50 [2] of 3 µM. For the same compound, the Toxicity (Pneumocystis carinii [15]) was 2 number of dead animals.
With `Cl.Cl.N=C(N)c1ccc(-c2ccc(-c3ccc(C(=N)N)cc3)o2)cc1` the Control (Pneumocystis carinii [16]) was 28.4%, the “No. of dead animals” value (Pneumocystis carinii [17]) was 0 and the “No. of dead animals” value (Pneumocystis carinii [18]) was 0. For the same compound, the Control (Pneumocystis carinii [19]) was 4.8%, the “No. of dead animals” value (Pneumocystis carinii [20]) was 0 and the “No. of dead animals” value (Pneumocystis carinii [21]) was 0. For the same compound, the Control (Pneumocystis carinii [22]) was 2.1%, the Control (Pneumocystis carinii [23]) was 8.3% and the Control (Pneumocystis carinii [24]) was 55.9%. The “No. of dead animals” value (Pneumocystis carinii [25]) was 0.
